Assay results as given in ChEMBL document CHEMBL1134844 (J Med Chem, 2001).

What was measured:
[1] = biological target: 5-hydroxytryptamine receptor 1B (Homo sapiens, UniProt P28222); test: Binding affinity in CHO-K1 cells transfected with human recombinant 5-hydroxytryptamine 1B receptor; format: cell-based
[2] = biological target: T1, 5-hydroxytryptamine receptor 1A (Homo sapiens, UniProt P08908); test: binding affinity towards human recombinant 5-hydroxytryptamine 1A receptor
T1 sequence (P08908 whole entry): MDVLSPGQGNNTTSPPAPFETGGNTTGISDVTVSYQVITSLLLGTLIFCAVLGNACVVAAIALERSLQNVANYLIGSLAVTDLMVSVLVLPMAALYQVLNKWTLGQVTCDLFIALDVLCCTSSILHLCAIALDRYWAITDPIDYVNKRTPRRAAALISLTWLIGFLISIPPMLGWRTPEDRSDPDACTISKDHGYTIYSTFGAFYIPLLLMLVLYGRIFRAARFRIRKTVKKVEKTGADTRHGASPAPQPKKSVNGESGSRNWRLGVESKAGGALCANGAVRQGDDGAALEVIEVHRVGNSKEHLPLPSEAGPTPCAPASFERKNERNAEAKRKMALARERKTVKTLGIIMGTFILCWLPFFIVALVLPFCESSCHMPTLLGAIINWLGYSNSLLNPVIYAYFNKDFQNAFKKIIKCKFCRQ
Summary of the method: (§1)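 Competition binding on CHO-K1 cells stably transfected with human recombinant 5HT1D, 5HT1F or 5HT1A receptors; reported as pIC50, means of duplicates.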

[3] = species: Cavia porcellus; test: Ability to inhibit [125I]- albumin extravasation into dura following electrical stimulation of trigeminal ganglion; format: functional
Summary of the method: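 Anesthetized guinea pigs (pentobarbitone 50 mg/kg ip, 37 °C, ventilated) got a single iv jugular bolus (0.01, 0.03 or 0.1 µg/kg; vehicle 0.9% saline). 5 min later 50 µCi/kg [125I]BSA iv; after another 5 min, unilateral trigeminal ganglion stimulation for 5 min (5 pulses/s, 5 ms, 1.2 mA). Dural cpm/mg wet weight was expressed as stimulated/unstimulated ratio, mean ± SEM.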

[4] = Oral bioavailability in human; format: ADME, organism-based; conditions: in vivo
[5] = Plasma clearance in rat; format: ADME, organism-based
[6] = Beta phase half life was determined in rat; format: ADME, organism-based; conditions: in vivo
[7] = Volume distribution in rat; format: ADME, organism-based; conditions: in vivo
[8] = Oral bioavailability in rat; format: ADME, organism-based; conditions: in vivo
[9] = biological target: T2, 5-hydroxytryptamine receptor 1F (Homo sapiens, UniProt P30939); test: Binding affinity towards human recombinant 5-hydroxytryptamine 1F receptor; summary of the method: as §1
T2 sequence (P30939 whole entry): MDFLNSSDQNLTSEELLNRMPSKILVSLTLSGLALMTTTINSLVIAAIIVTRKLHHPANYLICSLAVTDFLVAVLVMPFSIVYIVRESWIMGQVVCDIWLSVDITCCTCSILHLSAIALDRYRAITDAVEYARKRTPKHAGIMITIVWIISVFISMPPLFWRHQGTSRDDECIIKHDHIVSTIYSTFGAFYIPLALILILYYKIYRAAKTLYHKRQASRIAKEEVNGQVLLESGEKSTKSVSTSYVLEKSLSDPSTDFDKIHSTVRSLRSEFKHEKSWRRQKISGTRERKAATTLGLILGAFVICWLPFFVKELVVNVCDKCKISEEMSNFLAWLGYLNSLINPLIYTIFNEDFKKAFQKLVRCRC

[10] = biological target: 5-hydroxytryptamine receptor 1D (Homo sapiens, UniProt P28221); test: Binding affinity in CHO-K1 cells transfected with human 5-hydroxytryptamine 1D receptor; format: cell-based; summary of the method: as §1
[11] = species: Oryctolagus cuniculus; test: (§2) Relative binding affinity in rabbit saphenous vein functional assay compared to 5-HT
[12] = species: Oryctolagus cuniculus; test: as §2; conditions: read-out: pA2 (converted)
[13] = species: Oryctolagus cuniculus; test: Binding affinity towards rabbit saphenous vein value in parenthesis represents intrinsic activity for RbSv;(1 for 5-HT); format: functional
[14] = species: Cavia porcellus; test: Ability to inhibit [125I]- albumin extravasation into dura following electrical stimulation of trigeminal ganglion of Guinea pig; format: functional
Summary of the method: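 Pentobarbitone-anaesthetised (50 mg/kg ip), ventilated guinea pigs kept at 37 °C; single jugular iv bolus of 0.01, 0.03 or 0.1 µg/kg or saline vehicle. 5 min later, [125I]BSA 50 µCi/kg iv. After another 5 min, one trigeminal ganglion was stimulated for 5 min (5 pulses/s, 5 ms, 1.2 mA). Dura gamma-counted as cpm/mg wet weight; stimulated/unstimulated ratio, mean ± SEM; vehicle controls run daily.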

[15] = species: Oryctolagus cuniculus; conditions: Saphenous vein

Chain of 5-hydroxytryptamine receptor 1B (P28222 whole entry): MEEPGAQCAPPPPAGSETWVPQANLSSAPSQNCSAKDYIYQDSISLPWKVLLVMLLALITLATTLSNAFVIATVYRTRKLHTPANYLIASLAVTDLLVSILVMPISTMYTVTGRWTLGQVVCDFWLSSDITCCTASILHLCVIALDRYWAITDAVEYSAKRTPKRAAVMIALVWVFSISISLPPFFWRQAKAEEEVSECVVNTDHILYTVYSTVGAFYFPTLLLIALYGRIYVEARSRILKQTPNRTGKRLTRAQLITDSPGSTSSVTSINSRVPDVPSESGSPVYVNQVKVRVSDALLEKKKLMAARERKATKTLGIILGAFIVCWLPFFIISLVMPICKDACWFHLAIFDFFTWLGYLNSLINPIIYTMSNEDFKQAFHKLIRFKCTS
Chain of 5-hydroxytryptamine receptor 1D (P28221 whole entry): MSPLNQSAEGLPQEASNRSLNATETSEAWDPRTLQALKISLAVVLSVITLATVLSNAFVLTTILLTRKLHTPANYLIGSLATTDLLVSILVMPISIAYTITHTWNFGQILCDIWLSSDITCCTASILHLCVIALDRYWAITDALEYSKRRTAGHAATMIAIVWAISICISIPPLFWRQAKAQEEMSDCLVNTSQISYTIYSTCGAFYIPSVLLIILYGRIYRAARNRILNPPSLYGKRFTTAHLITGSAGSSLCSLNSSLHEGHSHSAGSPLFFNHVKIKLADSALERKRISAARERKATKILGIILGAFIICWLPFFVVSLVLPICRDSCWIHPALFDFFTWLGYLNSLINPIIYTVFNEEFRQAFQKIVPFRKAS

| SMILES | IC50 [1] [nM] | IC50 [10] [nM] | pA50 [11] | Kb [12] [nM] | further results |
| --- | --- | --- | --- | --- | --- |
| CN(C)[C@H]1C[C@H](c2c[nH]c3ccc(CC4COC(=O)N4)cc32)C1 (stereo in doubt; 1) [listing 1 of 2 here] | 112 | 15.8 | – | – | IC50 [2]: 3550 nM; ED50 [3]: ~0.01 µg/kg; bioavailability [4]: 41%; clearance [5]: 40 mL/min/kg; half-life [6]: 1.4 h; Vd [7]: 2.6 L/kg; bioavailability [8]: 35%; IC50 [9]: 363 nM |
| CN1C(=O)OCC1Cc1ccc2[nH]cc([C@H]3C[C@H](N(C)C)C3)c2c1 (stereo in doubt; 34) [listing 1 of 2 here] | – | – | 4.85 | – | – |
| CN1C(=O)OCC1Cc1ccc2[nH]cc([C@H]3C[C@H](N(C)C)C3)c2c1 (stereo in doubt; 30) [listing 1 of 2 here] | 204 | 100 | – | – | – |
| Cc1noc(Cc2ccc3[nH]cc([C@H]4C[C@H](N(C)C)C4)c3c2)n1 | 1510 | 933 | – | 7590 | – |
| CN(C)[C@H]1C[C@H](c2c[nH]c3ccc(CC4COC(=O)N4)cc32)C1 (stereo in doubt; 31) [listing 1 of 2 here] | 562 | 170 | – | – | – |
| CN1C(=O)OCC1Cc1ccc2[nH]cc([C@H]3C[C@H](N(C)C)C3)c2c1 (stereo in doubt; 34) [listing 2 of 2 here] | 97.7 | 57.5 | – | – | – |
| CN(C)[C@H]1C[C@H](c2c[nH]c3ccc(CC4COC(=O)N4)cc32)C1 (stereo in doubt; 1) [listing 2 of 2 here] | – | – | 5.72 | – | – |
| CN(C)[C@H]1C[C@H](c2c[nH]c3ccc(CC4COC(=O)N4)cc32)C1 (stereo in doubt; 31) [listing 2 of 2 here] | – | – | 4.95 | – | – |
| CN1C(=O)OCC1Cc1ccc2[nH]cc([C@H]3C[C@H](N(C)C)C3)c2c1 (stereo in doubt; 30) [listing 2 of 2 here] | – | – | 5.21 | – | – |
| CN(C)[C@H]1C[C@H](c2c[nH]c3ccc(C(N)=O)cc32)C1 | 44.7 | 14.8 | 6.25 | – | – |
| CN(C)[C@H]1C[C@H](c2c[nH]c3ccc(CC(N)=O)cc32)C1 | 1350 | 724 | – | 16600 | – |
| CNS(=O)(=O)Cc1ccc2[nH]cc(C[C@H]3CCCN3C)c2c1 | 14.5 | 7.24 | – | – | pA50 [13]: 6.33; ED50 [14]: 0.1 µg/kg |
| CN[C@H]1C[C@H](c2c[nH]c3ccc(CC4COC(=O)N4)cc32)C1 (stereo partly specified) | 32.4 | 7.08 | 6.18 | – | – |
| CN(C)[C@H]1C[C@H](c2c[nH]c3ccc(C(=O)NCc4ccccc4)cc32)C1 | 316 | 141 | – | 1260 | – |
| N[C@H]1C[C@H](c2c[nH]c3ccc(CC4COC(=O)N4)cc32)C1 (stereo in doubt; 23) [listing 1 of 2 here] | – | – | 6.42 | – | – |
| CN(C)[C@H]1C[C@H](Cc2c[nH]c3ccc(C[C@H]4COC(=O)N4)cc23)C1 | 141 | 28.8 | – | 1860 | – |
| CN(C)[C@H]1C[C@H](c2c[nH]c3ccc(CC4COC(=O)N4)cc32)C1 (stereo in doubt; 35) [listing 1 of 2 here] | – | – | 5.15 | – | – |

| SMILES | IC50 [1] [nM] | IC50 [10] [nM] | pA50 [11] | Kb [12] [nM] | further results |
| --- | --- | --- | --- | --- | --- |
| N[C@H]1C[C@H](c2c[nH]c3ccc(CC4COC(=O)N4)cc32)C1 (stereo in doubt; 24) | – | – | 5.8 | – | – |
| CN(C)[C@H]1C[C@H](c2c[nH]c3ccc(CCN4C(=O)CNC4=O)cc32)C1 | – | – | – | 1910 | – |
| CC1(C)NC(=O)N(CCc2ccc3[nH]cc([C@H]4C[C@H](N)C4)c3c2)C1=O | 1120 | 501 | – | 2690 | – |
| CNS(=O)(=O)Cc1ccc2[nH]cc([C@H]3C[C@H](N(C)C)C3)c2c1 | 275 | 191 | 5.25 | – | – |
| CN(C)CCc1c[nH]c2ccc(C[C@H]3COC(=O)N3)cc12 [ZOLMITRIPTAN] | 6.17 | 2.82 | 6.8 | – | bioavailability [4]: 40%; ED50 [14]: ~12 µg/kg |
| CN(C)[C@H]1C[C@H](c2c[nH]c3ccc(CN4C(=O)NC(C)(C)C4=O)cc32)C1 | 3800 | 3090 | – | 589 | – |
| CNS(=O)(=O)Cc1ccc2[nH]cc(CCN(C)C)c2c1 | – | – | – | – | pA50 [15]: 6.6; bioavailability [4]: 14%; ED50 [14]: 10 µg/kg |
| N[C@H]1C[C@H](c2c[nH]c3ccc(CC4COC(=O)N4)cc32)C1 (stereo in doubt; 23) [listing 2 of 2 here] | 18.2 | 3.63 | – | – | – |
| CN(C)[C@H]1C[C@H](c2c[nH]c3ccc(CN4C(=O)CNC4=O)cc32)C1 | 6310 | 2450 | – | 9330 | – |
| CN(C)[C@H]1C[C@H](c2c[nH]c3ccc(CCN4C(=O)NC(C)(C)C4=O)cc32)C1 | 1200 | 1480 | – | 891 | – |
| N[C@H]1C[C@H](c2c[nH]c3ccc(Oc4ccccc4)cc32)C1 | 9.55 | 14.5 | < 6.5 | – | – |
| CN(C)[C@H]1C[C@H](c2c[nH]c3ccc(Oc4ccccc4)cc32)C1 | 97.7 | 64.6 | – | 240 | – |
| CN(C)[C@H]1C[C@H](c2c[nH]c3ccc(CCN4C(=O)c5ccccc5C4=O)cc32)C1 | 204 | 195 | – | 170 | – |
| Cc1nc(Cc2ccc3[nH]cc([C@H]4C[C@H](N(C)C)C4)c3c2)n[nH]1 | 3890 | 2040 | – | 6610 | – |
| CN(C)[C@H]1C[C@H](c2c[nH]c3ccc(CC(=O)NCc4ccccc4)cc32)C1 | 263 | 339 | – | 3890 | – |
| Cc1noc(-c2ccc3[nH]cc([C@H]4C[C@H](N(C)C)C4)c3c2)n1 | 832 | 562 | – | 955 | – |
| CN(C)[C@H]1C[C@H](c2c[nH]c3ccc(CC4COC(=O)N4)cc32)C1 (stereo in doubt; 35) [listing 2 of 2 here] | 162 | 100 | – | – | – |
